Series [1] relates to Leishmania donovani. Description: Anti-protozoal activity against Leishmania donovani MHOM-ET-67/L82 amastigotes after 72 hrs by Alamar blue assay. Type of series: functional, organism-based. As to conditions: MHOM-ET-67/L82, 72 h.
The nature of series [2]: Toxicity against rat L6 cells after 72 hrs by Alamar blue assay. Type of series: cell-based. An outline of the steps: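 Cytotoxicity was measured on the L6 rat skeletal myoblast cell line, with podophyllotoxin as the positive control.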
On the technique in general: Alamar Blue is a resazurin reagent that responds to reducing activity.

In series [3] the test system is Plasmodium falciparum. Description: Anti-protozoal activity against Plasmodium falciparum K1 IEF stage after 72 hrs by [3H]hypoxanthine incorporation assay. Type of series: functional, organism-based. An outline of the steps:
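P. falciparum K1 strain was tested at the IEF stage, with chloroquine as the positive control.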

≈ marks a conversion by molar mass, not a printed value.

The compound `CCCCCCCCCCCCCCCCOP(=O)([O-])OCC[N+](C)(C)C` [MILTEFOSINE] yielded an IC50 in series [1] of 0.144 µg/mL (≈ 0.353 µM).

With `C/C=C/c1ccc(O[C@H](C)[C@@H](O)c2ccc(OC)c(OC)c2)c(OC)c1`, it took 13.2 µg/mL (≈ 36.8 µM) to reach half-maximal inhibition in series [2] (IC50 at 72 h). The IC50 was determined as 1.71 µg/mL (≈ 4.77 µM) in series [3] and 10.6 µg/mL (≈ 29.6 µM) in series [1].

In series [2], `C/C=C/c1ccc(O[C@H](C)[C@@H](O)c2ccccc2)c(OC)c1` registered an IC50 at 72 h of 11.9 µg/mL (≈ 39.9 µM). Also, the IC50 in series [3] is 3.23 µg/mL (≈ 10.8 µM); in series [1], 2.29 µg/mL (≈ 7.67 µM).

Regarding `COc1cc(Br)ccc1O[C@H](C)[C@@H](O)c1cc(OC)c(OC)c(OC)c1`, the IC50 at 72 h in series [2] was 20.3 µg/mL (≈ 47.5 µM). In addition, the IC50 in series [3] amounted to 8.47 µg/mL (≈ 19.8 µM); in series [1] it was 11.3 µg/mL (≈ 26.4 µM).

`CCN(CC)CCCC(C)Nc1ccnc2cc(Cl)ccc12` (stereo unspecified) [CHLOROQUINE] yielded an IC50 in series [3] of 0.54 µg/mL (≈ 1.69 µM).

In the case of `COc1ccc([C@H](O)[C@@H](C)Oc2ccc(Br)cc2OC)cc1`, in series [2], the IC50 at 72 h worked out at 13.5 µg/mL (≈ 36.8 µM). Also, the IC50 was found to be 4.31 µg/mL (≈ 11.7 µM) in series [3] and 4.79 µg/mL (≈ 13 µM) in series [1].

In turn, `COc1cc(Br)ccc1O[C@H](C)[C@H](O)c1ccc2c(c1)OCO2` had an IC50 at 72 h in series [2] of 48.2 µg/mL (≈ 126 µM). The results for the IC50 in series [3] and in series [1] were 10.8 µg/mL (≈ 28.3 µM) and 9.2 µg/mL (≈ 24.1 µM), respectively.

For `C/C=C/c1ccc(O[C@H](C)[C@@H](OCOC)c2ccccc2)c(OC)c1`, it took 52.3 µg/mL (≈ 153 µM) to reach half-maximal inhibition in series [2] (IC50 at 72 h). Besides, the values for the IC50 in series [3] and in series [1] were 47.3 µg/mL (≈ 138 µM) and 52.5 µg/mL (≈ 153 µM), respectively.

`COc1ccc(C(=O)[C@@H](C)Oc2ccc(Br)cc2OC)cc1OC`: the midpoint of inhibition in series [2], the IC50 at 72 h, lay at 41.6 µg/mL (≈ 105 µM). The IC50 amounted to 3.12 µg/mL (≈ 7.89 µM) in series [3] and 12.1 µg/mL (≈ 30.6 µM) in series [1].

As to `C/C=C/c1ccc(O[C@H](C)[C@H](O)c2ccc3c(c2)OCO3)c(OC)c1`, inhibition in series [2] was half-maximal at 14.7 µg/mL (≈ 42.9 µM) (IC50 at 72 h). Moreover, the values for the IC50 in series [3] and in series [1] were 1.73 µg/mL (≈ 5.05 µM) and 10.2 µg/mL (≈ 29.8 µM), respectively.

In series [2], `COc1cc(-c2ccccc2)ccc1O[C@H](C)[C@@H](O)c1ccccc1` yielded an IC50 at 72 h of 11.2 µg/mL (≈ 33.5 µM). For the same compound, the half-inhibitory concentration (IC50) worked out at 5.99 µg/mL (≈ 17.9 µM) in series [3] and 2.48 µg/mL (≈ 7.42 µM) in series [1].

The compound `C/C=C/c1ccc(O[C@H](C)[C@@H](O)c2ccc(OC)cc2)c(OC)c1` came in with an IC50 at 72 h in series [2] of 15.5 µg/mL (≈ 47.2 µM). The IC50 in series [3] is 1.33 µg/mL (≈ 4.05 µM); in series [1], 5.54 µg/mL (≈ 16.9 µM).

As for `COCO[C@H](c1ccc(OC)c(OC)c1)[C@@H](C)Oc1ccc(Br)cc1OC`, the IC50 at 72 h in series [2] was 50.6 µg/mL (≈ 115 µM). Moreover, the IC50 in series [3] was 49.3 µg/mL (≈ 112 µM); in series [1], 60.3 µg/mL (≈ 137 µM).

The compound `COc1ccc([C@@H](O)[C@@H](C)Oc2ccc(Br)cc2OC)cc1OC` yielded an IC50 at 72 h in series [2] of 20.9 µg/mL (≈ 52.6 µM). Besides, the IC50 is 2.5 µg/mL (≈ 6.29 µM) in series [3] and 10.8 µg/mL (≈ 27.2 µM) in series [1].

In series [2], `C/C=C/c1ccc(O[C@H](C)[C@@H](O)c2ccc3c(c2)OCO3)c(OC)c1` returned an IC50 at 72 h of 15.3 µg/mL (≈ 44.7 µM). Moreover, the IC50 in series [3] turned out to be 4.59 µg/mL (≈ 13.4 µM); in series [1], 6.82 µg/mL (≈ 19.9 µM).

Broadly, the IC50 is the concentration that gives 50% inhibition.

For the origin of these results see ChEMBL document CHEMBL2311282, “Asymmetric synthesis and anti-protozoal activity of the 8,4'-oxyneolignans virolin, surinamensin and analogues” (Eur J Med Chem, 2013).
